From ChEMBL document CHEMBL4396885, “Thioether-based 2-aminobenzamide derivatives: Novel HDAC inhibitors with potent in vitro and in vivo antitumor activity” (Eur J Med Chem, 2019)

How the values were obtained:
HeLa [1] = assay: Antiproliferative activity against human HeLa cells assessed as decrease in cell viability after 72 hrs by CCK-8 assay; format: functional, cell-based
Method in brief: (§1)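 Cells grown to 70–85% confluence (A375, A549, HCT116 in RPMI1640; HeLa, SMMC7721 in DMEM; 10% FBS, 37 °C, 5% CO2), seeded 4000/well, dosed after 12 h across a concentration range, incubated 72 h, then CCK-8 for 1 h; absorbance at 450 nm. IC50 as mean ± SD of three separate experiments.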

HeLa [2] = assay: Antiproliferative activity against human HeLa cells assessed as growth inhibition at 2 uM after 72 hrs by CCK-8 assay relative to control; format: functional; details: read-out: GI
A-375 [3] = assay: Antiproliferative activity against human A375 cells assessed as growth inhibition at 2 uM after 72 hrs by CCK-8 assay relative to control; format: functional; details: A-375, 72 h, read-out: GI
A-375 [4] = assay: Antiproliferative activity against human A375 cells assessed as growth inhibition at 8 uM after 72 hrs by CCK-8 assay relative to control; format: functional; details: A-375, 72 h, read-out: GI
HCT-116 [5] = assay: Antiproliferative activity against human HCT116 cells assessed as decrease in cell viability after 72 hrs by CCK-8 assay; format: functional, cell-based; details: HCT-116, 72 h; method in brief: as §1
HCT-116 [6] = assay: Antiproliferative activity against human HCT116 cells assessed as growth inhibition at 8 uM after 72 hrs by CCK-8 assay relative to control; format: functional; details: HCT-116, 72 h, read-out: GI
A549 [7] = assay: Antiproliferative activity against human A549 cells assessed as growth inhibition at 8 uM after 72 hrs by CCK-8 assay relative to control; format: functional; details: A549, 72 h, read-out: GI
SMMC-7721 [8] = assay: Antiproliferative activity against human SMMC7721 cells assessed as growth inhibition at 8 uM after 72 hrs by CCK-8 assay relative to control; format: functional; details: SMMC-7721, 72 h, read-out: GI
SMMC-7721 [9] = assay: Antiproliferative activity against human SMMC7721 cells assessed as growth inhibition at 2 uM after 72 hrs by CCK-8 assay relative to control; format: functional; details: SMMC-7721, 72 h, read-out: GI
HCT-116 [10] = assay: Antiproliferative activity against human HCT116 cells assessed as growth inhibition at 2 uM after 72 hrs by CCK-8 assay relative to control; format: functional; details: HCT-116, 72 h, read-out: GI
A-375 [11] = assay: Antiproliferative activity against human A375 cells assessed as decrease in cell viability after 72 hrs by CCK-8 assay; format: functional, cell-based; details: A-375, 72 h; method in brief: as §1
SMMC-7721 [12] = assay: Antiproliferative activity against human SMMC7721 cells assessed as decrease in cell viability after 72 hrs by CCK-8 assay; format: functional, cell-based; details: SMMC-7721, 72 h; method in brief: as §1
A549 [13] = assay: Antiproliferative activity against human A549 cells assessed as growth inhibition at 2 uM after 72 hrs by CCK-8 assay relative to control; format: functional; details: A549, 72 h, read-out: GI
HeLa [14] = assay: Antiproliferative activity against human HeLa cells assessed as growth inhibition at 8 uM after 72 hrs by CCK-8 assay relative to control; format: functional; details: read-out: GI
A549 [15] = assay: Antiproliferative activity against human A549 cells assessed as decrease in cell viability after 72 hrs by CCK-8 assay; format: functional, cell-based; details: A549, 72 h; method in brief: as §1

IC50 (HeLa [1]) [µM]	IC50 (HCT-116 [5]) [µM]	IC50 (A-375 [11]) [µM]	IC50 (SMMC-7721 [12]) [µM]	IC50 (A549 [15]) [µM]	Compound	inhibition of growth at 2 µM (HeLa [2]) [%]	inhibition of growth at 2 µM (A-375 [3]) [%]	inhibition of growth at 8 µM (A-375 [4]) [%]	inhibition of growth at 8 µM (HCT-116 [6]) [%]	inhibition of growth at 8 µM (A549 [7]) [%]	inhibition of growth at 8 µM (SMMC-7721 [8]) [%]	inhibition of growth at 2 µM (SMMC-7721 [9]) [%]	inhibition of growth at 2 µM (HCT-116 [10]) [%]	inhibition of growth at 2 µM (A549 [13]) [%]	inhibition of growth at 8 µM (HeLa [14]) [%]
3.24	2.87	3.9	3.28		Nc1ccccc1NC(=O)c1ccc(CSc2cccc(F)c2)cc1	22.5	37.7	76.2	81.3	72.7	83	18.6	5.5	46.9	78.4
12.7	3.75				Nc1ccccc1NC(=O)c1ccc(CSc2ccc(Cl)cc2)cc1	19.2	25.2	48.6	76.6	50.4	16.5	2.93	17.5	47.3	51.4
					COc1ccc(SCc2ccc(/C=C/C(=O)Nc3ccccc3N)cc2)cc1OC	10.1	46	46.4	49.5	80.6	44.6	14.3	12.9	65.5	21.9
					Nc1ccccc1NC(=O)/C=C/c1ccc(CSc2ccc(C(F)(F)F)cn2)cc1	6.07	10.3	3.96	14.9	56.5	20.1	12.1	4.42	51.7	6.82
		3.67		1.19	Nc1ccccc1NC(=O)/C=C/c1ccc(CSc2ccc(F)cc2)cc1	7.09	28.8	24.6	20.2	59.1	15.4	18.3	14.1	51.2	10.4
6.68	2.78	3.61	4.49		COC(=O)c1ccccc1SCc1ccc(C(=O)Nc2ccccc2N)cc1	29.8	35.1	70.1	92	46.1	62.5	18	21.8	44.7	55.5
		1.55		0.64	CC(C)(C)c1ccc(SCc2ccc(/C=C/C(=O)Nc3ccccc3N)cc2)cc1	17.5	38.4	35.5	39	79.8	23.6	18.3	6.66	71.5	9.8
					Nc1ccccc1NC(=O)c1ccc(CSc2ccc(C(F)(F)F)cn2)cc1	11.5	4.3	5.34	25.8	38.9	7.57	12.4	1.2	37.1	16.5
					CC(C)(C)c1ccc(SCc2ccc(C(=O)Nc3ccccc3N)cc2)cc1	9.73	2.13	33.1	60.5	67	46.1	23.6	4.81	38.6	40.2
